Assay results from ChEMBL document CHEMBL1125192, “Analogues of the 5-HT1A serotonin antagonist 1-(2-methoxyphenyl)-4-[4-(2-phthalimido)butyl]piperazine with reduced alpha 1-adrenergic affinity” (J Med Chem, 1991).

What was measured:
[1] = target: T1, Adrenergic receptor alpha-1 (Rattus norvegicus, UniProt P15823+P23944+P43140); test: Binding affinity towards alpha-1 adrenergic receptor of rat frontal cortex using [3H]- WB- 4101 as a radioligand; type: tissue-based
T1 sequence (P15823 whole entry): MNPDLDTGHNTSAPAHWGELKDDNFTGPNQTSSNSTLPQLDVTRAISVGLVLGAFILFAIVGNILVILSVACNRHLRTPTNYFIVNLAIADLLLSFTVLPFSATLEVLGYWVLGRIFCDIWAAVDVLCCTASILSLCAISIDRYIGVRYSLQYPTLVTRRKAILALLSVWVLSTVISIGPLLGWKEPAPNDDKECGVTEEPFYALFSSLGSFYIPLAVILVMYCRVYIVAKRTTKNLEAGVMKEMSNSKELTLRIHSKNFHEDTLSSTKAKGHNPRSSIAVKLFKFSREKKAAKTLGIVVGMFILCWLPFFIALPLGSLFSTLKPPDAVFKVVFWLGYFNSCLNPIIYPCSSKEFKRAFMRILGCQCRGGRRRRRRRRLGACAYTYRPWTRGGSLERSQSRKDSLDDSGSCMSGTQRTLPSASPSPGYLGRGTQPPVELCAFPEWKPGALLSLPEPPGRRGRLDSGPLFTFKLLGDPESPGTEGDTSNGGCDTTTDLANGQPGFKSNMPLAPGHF
T1 sequence (P23944 whole entry): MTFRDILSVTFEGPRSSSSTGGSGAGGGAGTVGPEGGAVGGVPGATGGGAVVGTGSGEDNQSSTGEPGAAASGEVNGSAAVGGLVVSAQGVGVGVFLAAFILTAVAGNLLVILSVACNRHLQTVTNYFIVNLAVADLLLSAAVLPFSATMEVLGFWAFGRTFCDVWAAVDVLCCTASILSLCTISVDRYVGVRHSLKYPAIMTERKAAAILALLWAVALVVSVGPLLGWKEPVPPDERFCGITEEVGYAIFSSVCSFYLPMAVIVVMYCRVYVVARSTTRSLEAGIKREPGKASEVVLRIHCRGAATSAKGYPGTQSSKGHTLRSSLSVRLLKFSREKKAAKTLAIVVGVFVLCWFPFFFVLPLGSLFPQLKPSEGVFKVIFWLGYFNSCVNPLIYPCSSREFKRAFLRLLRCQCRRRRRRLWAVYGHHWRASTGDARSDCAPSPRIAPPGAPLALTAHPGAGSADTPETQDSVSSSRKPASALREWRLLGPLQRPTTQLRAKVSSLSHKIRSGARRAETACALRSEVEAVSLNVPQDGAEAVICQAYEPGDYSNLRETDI
T1 sequence (P43140 whole entry): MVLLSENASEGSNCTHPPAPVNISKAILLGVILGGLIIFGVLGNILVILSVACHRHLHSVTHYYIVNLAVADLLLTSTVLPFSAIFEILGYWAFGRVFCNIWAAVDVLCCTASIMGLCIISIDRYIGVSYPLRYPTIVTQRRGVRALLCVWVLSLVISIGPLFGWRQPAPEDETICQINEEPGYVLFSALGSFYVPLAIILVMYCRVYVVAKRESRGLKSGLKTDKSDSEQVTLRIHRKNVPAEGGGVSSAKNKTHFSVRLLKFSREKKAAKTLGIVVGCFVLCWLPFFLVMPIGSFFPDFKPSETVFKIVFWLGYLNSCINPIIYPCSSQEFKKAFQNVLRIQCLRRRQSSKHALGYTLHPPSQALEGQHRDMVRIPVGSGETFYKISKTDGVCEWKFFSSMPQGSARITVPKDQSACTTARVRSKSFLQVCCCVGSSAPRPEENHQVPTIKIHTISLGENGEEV

[2] = target: T2, 5-hydroxytryptamine receptor 1A (Rattus norvegicus, UniProt P19327); test: Binding affinity towards 5-hydroxytryptamine 1A receptor of rat hippocampus using [3H]-8-hydroxy-2-(di-n-propylamine) tetralin (8-OH-DPAT) as a radioligand; type: tissue-based
T2 sequence (P19327 whole entry): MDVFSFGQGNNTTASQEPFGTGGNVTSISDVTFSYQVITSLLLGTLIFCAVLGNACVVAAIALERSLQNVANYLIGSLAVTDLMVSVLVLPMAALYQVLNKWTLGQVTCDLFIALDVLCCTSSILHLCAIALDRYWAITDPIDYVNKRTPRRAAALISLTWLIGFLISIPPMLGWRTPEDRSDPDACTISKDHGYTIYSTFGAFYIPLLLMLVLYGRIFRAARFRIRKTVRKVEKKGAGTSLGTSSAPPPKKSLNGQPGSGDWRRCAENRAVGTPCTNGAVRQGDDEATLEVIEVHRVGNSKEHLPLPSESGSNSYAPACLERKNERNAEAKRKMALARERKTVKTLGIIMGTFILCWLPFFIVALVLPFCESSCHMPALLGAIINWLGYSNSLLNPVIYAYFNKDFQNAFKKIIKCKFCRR

[3] = target: Serotonin 1a (5-HT1a) receptor/Adrenergic receptor alpha-1 (Rattus norvegicus) (UniProt P15823+P23944+P43140+P19327); test: Ratio of Ki value for alpha-1 receptor to that of 5-HT1A receptor; type: protein assay
In short: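 Ratio of two radioligand binding Ki values. 5-HT1A binding used 0.1 nM [3H]-8-OH-DPAT with rat hippocampal homogenate (6 mg), and 10 μM 8-OH-DPAT defined nonspecific binding. α1-adrenergic binding used 1.0 nM [3H]WB4101 plus 100 nM 8-OH-DPAT with rat frontal cortex (10 mg), and 1 μM prazosin defined nonspecific binding.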

[4] = target: T3, 5-hydroxytryptamine receptor 2C (Rattus norvegicus, UniProt P08909); test: Binding affinity towards 5-hydroxytryptamine 1C receptor using [3H]mesulergine as radioligand
T3 sequence (P08909 whole entry): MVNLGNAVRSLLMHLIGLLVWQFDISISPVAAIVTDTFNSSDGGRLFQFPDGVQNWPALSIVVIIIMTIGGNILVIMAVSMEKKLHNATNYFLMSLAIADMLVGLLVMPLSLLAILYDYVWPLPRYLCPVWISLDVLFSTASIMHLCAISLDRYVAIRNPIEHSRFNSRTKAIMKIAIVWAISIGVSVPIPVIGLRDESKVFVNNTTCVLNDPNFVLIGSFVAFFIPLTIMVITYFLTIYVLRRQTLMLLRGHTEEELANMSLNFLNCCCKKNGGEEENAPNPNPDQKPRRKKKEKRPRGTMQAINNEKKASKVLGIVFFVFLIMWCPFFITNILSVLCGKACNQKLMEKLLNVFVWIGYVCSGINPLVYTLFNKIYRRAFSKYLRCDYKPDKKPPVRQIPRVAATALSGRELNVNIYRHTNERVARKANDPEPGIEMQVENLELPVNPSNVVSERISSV
In short: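 Homogenized rat frontal cortex (10 mg) with 1.0 nM [3H]mesulergine plus 10 nM spiperone; 10 μM 5-HT defined nonspecific binding.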

[5] = target: Serotonin 2 (5-HT2) receptor (Rattus norvegicus, UniProt P30994+P08909+P14842); test: Binding affinity towards 5-hydroxytryptamine 2 receptor using [3H]DOB as; type: protein assay
In short: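 [3H]DOB at 0.4 nM on 15 mg homogenized rat frontal cortex; nonspecific binding set with 1 μM cinanserin.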

D(2) dopamine receptor = D(2) dopamine receptor (Bos taurus, UniProt P20288); test: Binding affinity towards D2-dopaminergic receptor using [3H]NMSP as radioligand
Chain of D(2) dopamine receptor (P20288 whole entry): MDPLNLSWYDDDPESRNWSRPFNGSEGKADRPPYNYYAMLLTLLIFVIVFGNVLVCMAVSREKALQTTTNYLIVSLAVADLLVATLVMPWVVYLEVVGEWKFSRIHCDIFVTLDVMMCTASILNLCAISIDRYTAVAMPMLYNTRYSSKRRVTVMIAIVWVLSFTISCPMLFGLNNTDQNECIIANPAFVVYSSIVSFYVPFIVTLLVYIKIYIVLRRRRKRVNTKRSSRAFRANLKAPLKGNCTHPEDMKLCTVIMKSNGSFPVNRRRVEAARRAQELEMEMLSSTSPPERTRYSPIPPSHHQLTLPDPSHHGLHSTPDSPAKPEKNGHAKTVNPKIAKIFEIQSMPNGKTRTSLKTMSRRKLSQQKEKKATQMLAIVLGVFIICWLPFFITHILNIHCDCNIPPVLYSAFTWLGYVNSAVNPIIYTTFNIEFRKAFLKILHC
In short: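 Calf caudate (2 mg) with 1 nM [3H]NMSP in 140 mM NaCl; nonspecific binding defined by 10 μM sulpiride.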

D(1A) dopamine receptor = D(1A) dopamine receptor (Rattus norvegicus, UniProt P18901); test: Binding affinity towards Dopamine receptor D1 using [3H]SCH-23390 as radioligand
Chain of D(1A) dopamine receptor (P18901 whole entry): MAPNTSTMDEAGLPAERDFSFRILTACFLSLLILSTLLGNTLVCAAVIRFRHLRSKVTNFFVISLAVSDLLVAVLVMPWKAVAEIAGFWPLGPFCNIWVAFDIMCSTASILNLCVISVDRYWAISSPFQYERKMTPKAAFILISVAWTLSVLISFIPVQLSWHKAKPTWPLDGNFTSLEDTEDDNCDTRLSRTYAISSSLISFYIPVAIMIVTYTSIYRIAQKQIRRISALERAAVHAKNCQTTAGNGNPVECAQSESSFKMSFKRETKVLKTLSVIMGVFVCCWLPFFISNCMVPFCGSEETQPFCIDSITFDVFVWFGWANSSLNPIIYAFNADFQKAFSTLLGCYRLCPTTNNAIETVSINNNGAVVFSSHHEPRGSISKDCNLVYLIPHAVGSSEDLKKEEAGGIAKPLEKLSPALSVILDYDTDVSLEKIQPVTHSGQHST
In short: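 Homogenized rat striatum (2 mg), 1 nM [3H]SCH-23390 with 20 nM ketanserin added; 1 μM SCH-23390 defined nonspecific binding.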

[6] = target: 5-hydroxytryptamine receptor 1B (Rattus norvegicus, UniProt P28564); test: Binding affinity towards 5-hydroxytryptamine 1B receptor using [3H]5-HT as radioligand
Chain of 5-hydroxytryptamine receptor 1B (P28564 whole entry): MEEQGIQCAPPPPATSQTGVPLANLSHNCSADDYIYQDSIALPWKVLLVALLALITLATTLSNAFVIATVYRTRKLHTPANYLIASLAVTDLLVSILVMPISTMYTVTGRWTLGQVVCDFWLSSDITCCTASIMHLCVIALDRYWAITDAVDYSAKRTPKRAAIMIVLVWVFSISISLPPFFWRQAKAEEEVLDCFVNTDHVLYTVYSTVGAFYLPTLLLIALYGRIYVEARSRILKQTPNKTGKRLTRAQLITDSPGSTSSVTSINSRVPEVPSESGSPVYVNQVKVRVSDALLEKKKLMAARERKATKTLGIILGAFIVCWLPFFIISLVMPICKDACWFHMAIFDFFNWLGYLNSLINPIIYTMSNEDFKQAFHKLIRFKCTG

Adrenergic receptor beta = Adrenergic receptor beta (Rattus norvegicus, UniProt P18090+P10608+P26255); test: Binding affinity towards beta adrenergic receptor using [3H]DHA as radioligand; type: protein assay
In short: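 Homogenized rat frontal cortex (5 mg) labelled with 1 nM [3H]DHA; 1 μM propranolol for nonspecific binding.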

Ki [1] [µM]	Ki [2] [µM]	Selectivity [3]	SMILES	also measured
0.378	1	0.4	O=C1c2ccccc2C(=O)N1CCCCN1CCN(c2ccc([N+](=O)[O-])cc2)CC1	
0.084	0.0075	11	CCCCC(=O)NCCCCN1CCN(c2ccccc2OC)CC1	
10	0.213		CC(=O)Nc1ccc(N2CCN(CCCCN3C(=O)c4ccccc4C3=O)CC2)cc1	
0.074	0.001	74	COc1ccccc1N1CCN(CCCCNC(=O)C(C)(C)C)CC1	
0.023	0.0063	4	COc1ccccc1N1CCN(CCCCNC(=O)c2ccc(N)cc2)CC1	
0.015	0.022	0.7	COc1ccc(OC)c(N2CCN(CCCCN3C(=O)c4ccccc4C3=O)CC2)c1	
0.025	0.004	6	O=C1c2ccccc2C(=O)N1CCCCN1CCN(c2ccccc2[N+](=O)[O-])CC1	
0.017	0.0054	3	COc1ccccc1N1CCN(CCCCNC(=O)c2ccc(O)cc2)CC1	
0.109	0.0007	156	O=C(NCCCCN1CCN(c2cccc3ccccc23)CC1)C12C[C@H]3C[C@@H](C1)C[C@@H](C2)C3	
0.021	0.002	11	COc1ccccc1N1CCN(CCCCNC(=O)c2ccc(Cl)c(Cl)c2)CC1	
0.064	0.0004		COc1ccccc1N1CCN(CCCCNC(=O)C23C[C@H]4C[C@@H](C2)C[C@@H](C3)C4)CC1	Ki [4]: 0.225 µM; Ki [5]: 0.034 µM; Ki (D(2) dopamine receptor): 0.0027 µM; Ki (D(1A) dopamine receptor): > 1 µM; Ki [6]: 0.89 µM; Ki (Adrenergic receptor beta): 1.02 µM
0.022		22	O=C1c2ccccc2C(=O)N1CCCCN1CCN(c2cccc3ccccc23)CC1	
0.015	0.004	4	COc1ccccc1N1CCN(CCCCNC(=O)c2ccc(I)cc2)CC1	
0.023	0.0036	6	COc1ccccc1N1CCN(CCCCNC(=O)c2ccc(Cl)cc2)CC1	
0.084		7	COc1ccccc1N1CCN(CCCCNC(=O)CCCc2ccccc2)CC1	
0.014	0.0044	3	COc1ccccc1N1CCN(CCCCNC(=O)c2ccc([N+](=O)[O-])cc2)CC1	
